Assays:
[1] = Maximum oral bioavailability in dog liver microsomes based well stirred liver model; type: ADME, Canis lupus familiaris, Microsome; settings: read-out: Fmax
Rattus norvegicus = assay: Suppression of ovariectomized-induced increase in plasma luteinizing hormone level in po dosed Wistar Han rat measured up to 24 hrs; type: functional; settings: time hrs <=24
How it was run: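 Ovariectomized rats given single oral doses, range 1 to 30 mg/kg. Plasma LH followed over time, with cetrorelix at 0.1 mg/kg sc as reference. ED50 calculated from the dose-response.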

[2] = Clearance in cynomolgus monkey hepatocytes; type: ADME, cell-based, Macaca fascicularis, Hepatocyte
[3] = Clearance in Wistar rat at 0.5 mg/kg, iv by LC-MS/MS analysis; type: ADME, organism-based; settings: Wistar, in vivo
[4] = Efflux ratio of apparent permeability across basolateral to apical side over apical to basolateral side in human Caco2 cells at 2 uM measured after 2 hrs by LC-MS/MS analysis; type: ADME, cell-based; settings: Caco-2
How it was run: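 Caco-2 monolayers grown 15 d, integrity checked by TEER. Compound 2 µM added apical or basolateral in FCS-free HEPES carbonate buffer pH 7.2, incubated 2 h at 37 °C. Both compartments sampled before and after, analysed by LC-MS/MS after MeOH precipitation. Papp computed from receiver peak area, surface area and time. Efflux ratio taken as Papp B–A/Papp A–B.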

[5] = Fraction unbound in human plasma; type: ADME, cell-free
[6] = Clearance in cynomolgus monkey liver microsomes; type: ADME, Macaca fascicularis, Microsome
[7] = molecular target: T1, Gonadotropin-releasing hormone receptor (Homo sapiens, UniProt P30968); assay: Inhibition of Tag-lite green-labeled agonist binding to terbium fluorophore-labeled human N-terminal SNAP-tag GnRh receptor expressed in HEK293 cells assessed as dissociation constant by TR-FRET assay; type: cell-based
T1 sequence (P30968 whole entry): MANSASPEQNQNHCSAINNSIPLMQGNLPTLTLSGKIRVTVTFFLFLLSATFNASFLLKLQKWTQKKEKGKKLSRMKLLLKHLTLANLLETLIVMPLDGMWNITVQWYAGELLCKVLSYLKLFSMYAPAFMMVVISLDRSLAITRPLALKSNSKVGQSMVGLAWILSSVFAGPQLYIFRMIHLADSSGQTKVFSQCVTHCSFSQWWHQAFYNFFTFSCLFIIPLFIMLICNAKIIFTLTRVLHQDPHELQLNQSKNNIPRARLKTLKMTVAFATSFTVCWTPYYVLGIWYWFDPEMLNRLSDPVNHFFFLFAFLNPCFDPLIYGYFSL

[8] = Maximum oral bioavailability in cynomolgus monkey hepatocytes; type: ADME, Macaca fascicularis, Hepatocyte; settings: read-out: Fmax
[9] = molecular target: T1, Gonadotropin-releasing hormone receptor; assay: Inhibition of Tag-lite green-labeled agonist binding to terbium fluorophore-labeled human N-terminal SNAP-tag GnRh receptor expressed in HEK293 cells assessed as equilibrium dissociation constant by TR-FRET assay; type: cell-based
[10] = Oral bioavailability in Wistar rat at 2 mg/kg by LC-MS/MS analysis; type: ADME, organism-based; settings: in vivo
[11] = molecular target: T2, Gonadotropin-releasing hormone receptor (Rattus norvegicus, UniProt P30969); assay: Antagonist activity at rat GnRH receptor expressed in CHO-K1 cells assessed as inhibition of buserelin-induced response preincubated for 20 mins followed by buserelin addition and measured after 60 mins by TR-FRET assay; type: cell-based
T2 sequence (P30969 whole entry): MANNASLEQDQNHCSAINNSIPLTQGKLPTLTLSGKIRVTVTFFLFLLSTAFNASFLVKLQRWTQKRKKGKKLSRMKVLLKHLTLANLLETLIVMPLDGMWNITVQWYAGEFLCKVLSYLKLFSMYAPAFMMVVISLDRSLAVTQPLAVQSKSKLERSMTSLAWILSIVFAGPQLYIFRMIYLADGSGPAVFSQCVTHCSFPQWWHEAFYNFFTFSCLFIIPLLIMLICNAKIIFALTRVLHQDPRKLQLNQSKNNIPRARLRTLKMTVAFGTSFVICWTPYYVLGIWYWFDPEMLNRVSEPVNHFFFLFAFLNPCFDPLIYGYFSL
How it was run: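 Frozen rat-receptor cells: thawed, seeded overnight in serum-containing Ham's F12, Accutase-harvested, resuspended in serum-free medium with IP1-d2, 1 h at 37 °C. 1.0 × 10^4 cells/well, 20 min compound preincubation at rt, then 1× EC80 LHRH or buserelin in HEPES stimulation buffer pH 7.4 for 60 min at 37 °C. Tb-anti-IP1 lysis (1:38), HTRF read 60 min later.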

[12] = Chemical stability of compound at pH 1 to 10 measured up to 24 hrs by UV-HPLC analysis; type: physicochemical; settings: buffer, pH 1, 24 h
How it was run: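 10 mM DMSO stock diluted in MeCN, then into pH 1, 7 or 10 buffer. Held at 37 °C, HPLC-UV injections at 0, 1, 2 and 24 h. Recovery given as peak area relative to time zero.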

[13] = Intrinsic clearance in Han Wistar rat hepatocytes at 1 uM measured up to 90 mins by LC/MS/MS analysis; type: ADME, cell-based, Hepatocyte; settings: Han Wistar, read-out: CLH (converted)
Cytochrome P450 2C8 = molecular target: T3, Cytochrome P450 2C8 (Homo sapiens, UniProt P10632); assay: Inhibition of CYP2C8 in human liver microsomes using amodiaquine as substrate by LC-MS/MS analysis; type: ADME
T3 sequence (P10632 whole entry): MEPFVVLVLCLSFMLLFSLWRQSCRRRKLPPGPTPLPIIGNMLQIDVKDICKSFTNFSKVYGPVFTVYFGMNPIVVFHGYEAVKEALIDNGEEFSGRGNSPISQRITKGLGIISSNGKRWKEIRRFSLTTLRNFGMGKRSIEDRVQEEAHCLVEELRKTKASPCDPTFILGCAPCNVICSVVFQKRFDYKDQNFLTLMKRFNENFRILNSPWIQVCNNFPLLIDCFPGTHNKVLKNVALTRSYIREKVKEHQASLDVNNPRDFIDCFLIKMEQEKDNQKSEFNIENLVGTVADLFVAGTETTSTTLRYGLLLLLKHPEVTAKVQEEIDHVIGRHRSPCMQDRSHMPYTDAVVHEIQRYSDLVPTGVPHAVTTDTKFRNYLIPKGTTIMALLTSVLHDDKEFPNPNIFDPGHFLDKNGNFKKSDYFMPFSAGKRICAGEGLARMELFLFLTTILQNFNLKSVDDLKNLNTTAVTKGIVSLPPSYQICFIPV

[14] = Maximum oral bioavailability in rat liver microsomes based well stirred liver model at 1 uM measured after 2 to 60 mins in presence of NADP generating system by LC-MS/MS analysis; type: ADME, Microsome; settings: time 2-60 min, read-out: Fmax
[15] = Maximum oral bioavailability in human liver microsomes based well stirred liver model at 1 uM measured after 2 to 60 mins in presence of NADP generating system by LC-MS/MS analysis; type: ADME, Microsome; settings: time 2-60 min, read-out: Fmax
How it was run: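 Human liver microsomes at 0.5 mg/mL in 100 mM phosphate pH 7.4, 37 °C, G6P/NADP/G6PDH cofactor mix. Compound 1 µM, sampled at 2, 8, 16, 30, 45 and 60 min into cold MeOH, LC-MS/MS. Half-life to intrinsic clearance. Fmax from well-stirred model with liver blood flow 1.32 L/h/kg.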

[16] = molecular target: Mitogen-activated protein kinase 14 (Homo sapiens, UniProt Q16539); assay: Inhibition of MAPK14 (unknown origin)
Chain of Mitogen-activated protein kinase 14 (Q16539 whole entry): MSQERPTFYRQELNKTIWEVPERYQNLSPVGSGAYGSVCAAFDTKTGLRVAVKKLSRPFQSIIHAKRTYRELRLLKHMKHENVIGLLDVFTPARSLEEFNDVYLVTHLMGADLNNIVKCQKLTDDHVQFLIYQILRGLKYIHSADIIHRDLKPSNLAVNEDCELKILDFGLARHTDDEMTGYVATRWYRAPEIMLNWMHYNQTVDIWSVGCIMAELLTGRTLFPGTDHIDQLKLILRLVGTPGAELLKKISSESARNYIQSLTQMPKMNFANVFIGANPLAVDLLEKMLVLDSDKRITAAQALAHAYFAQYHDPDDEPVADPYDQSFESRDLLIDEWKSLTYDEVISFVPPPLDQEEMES

O=C(NCc1ncc(C(F)(F)F)cc1Cl)c1ccc2c(c1)C1(CCS(=O)(=O)CC1)[C@H](C1CC1)N2S(=O)(=O)c1ccc(F)cc1 [BAY-784]
Fh [1]: 85% | ED50 (Rattus norvegicus): 4.5 mg/kg | CLH [2]: 0.71 L/h/kg | clearance [3]: 0.54 L/h/kg | efflux ratio at 2 h, 2 µM [4]: 10 | fraction unbound [5]: 0.014 | CLH [6]: 0.49 L/h/kg | Kd [7]: 0.00983 µM | Fh [8]: 72% | Kd [9]: 0.00552 µM | bioavailability [10]: 48% | IC50 [11]: 0.024 µM | Stabilty [12]: Stable | CLint scaled at 1 µM [13]: 0.75 L/h/kg | IC50 (Cytochrome P450 2C8): 1 µM | Fh at 1 µM [14]: 91% | Fh at 1 µM [15]: 100% | IC50 [16]: 10.7 µM
